Bioassay records: PubChem, Broad Institute
The full list was thinned out, with hits kept by preference.
XiGFP reactiv: reactivates the inactive X chromosome in mouse fibroblasts; XiGFP mouse fibroblasts, % GFP-positive cells imaging, 3 d; cells co-treated with 5-aza-dC sensitizer; scaled so ellipticine positive control = 100%; activation, % at 7.58 µM; actives 0.055% (n = 360,000); AID 743238;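 active = mean normalized replicate activation at least 10% and every replicate at or above 10%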;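 also: 0% = median of on-plate neutral control wells and 100% = ellipticine 6 µM median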
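System: 68-5-11 XiGFP fibroblast line | Buffer or medium: DMEM containing 5-aza-dC | Compound: Single point | Times: Compounds 3 days, fix/stain 15 min at room temperature | Benchmarks: Positive control ellipticine, 6 µM final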
E-selectin induc: E-selectin induction on HUVECs. activation, % at 7.58 µM. HUVEC E-selectin immunofluorescence imaging; normalized: neutral wells 0, TNF-alpha wells 100. AID 686992. actives 0.37% (n = 260,000). P16581;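 active = mean E-selectin-positive cell signal at least 10% of the positive control, reached in at least 60% of replicates, without over 20% cell loss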
Target sequence (P16581 whole entry, looked up): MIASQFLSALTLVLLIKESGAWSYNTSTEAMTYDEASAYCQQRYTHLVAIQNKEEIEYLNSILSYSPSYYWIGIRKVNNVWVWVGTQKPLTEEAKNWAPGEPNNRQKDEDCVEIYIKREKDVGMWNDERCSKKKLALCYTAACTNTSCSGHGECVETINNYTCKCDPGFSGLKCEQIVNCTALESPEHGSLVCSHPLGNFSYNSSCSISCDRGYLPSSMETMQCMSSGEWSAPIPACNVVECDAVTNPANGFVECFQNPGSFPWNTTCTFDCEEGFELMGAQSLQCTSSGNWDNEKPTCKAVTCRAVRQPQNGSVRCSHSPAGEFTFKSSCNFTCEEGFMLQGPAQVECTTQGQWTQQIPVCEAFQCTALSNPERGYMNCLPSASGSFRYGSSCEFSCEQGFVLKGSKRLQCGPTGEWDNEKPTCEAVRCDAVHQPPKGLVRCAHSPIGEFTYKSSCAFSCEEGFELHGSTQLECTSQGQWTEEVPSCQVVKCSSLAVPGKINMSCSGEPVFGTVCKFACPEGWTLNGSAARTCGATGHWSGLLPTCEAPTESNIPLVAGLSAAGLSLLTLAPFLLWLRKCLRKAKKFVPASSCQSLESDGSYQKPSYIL
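Test system – human umbilical vein endothelial cells (HUVEC), E-selectin induction · Input – 3,000 HUVEC seeded per well · Buffer or medium – EGM-2, gelatin · Compound dosing – single-point compound dose · Detection – immunofluorescence imaging · Measure – percent E-selectin-positive cells · Controls – TNF-alpha high, DMSO low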
* marks the source's active call; other numbers are inactive results; / = no result given.

SMILES | XiGFP reactiv | E-selectin induc
CCCC#Cc1ccc2c(c1)O[C@H](CN(C)C(=O)c1ccncc1)[C@H](C)CN([C@@H](C)CO)S2(=O)=O | -0.2 | 0.3
C[C@H](CO)N1C[C@H](C)[C@@H](CN(C)S(=O)(=O)c2cccs2)Oc2ccc(NC(=O)Nc3ccc(F)cc3)cc2C1=O | -0.1 | -6.4
O=C(C[C@H]1C=C[C@H](NC(=O)Nc2ccc(F)cc2)[C@@H](CO)O1)NCc1cccc(F)c1 | -0.4 | -0.5
CCCNC(=O)C1CCN(S(=O)(=O)c2c(C)noc2/C=C\c2ccc(OC)cc2)CC1 | -0.1 | 0.1
CC(C)(C)S(=O)N1Cc2cc(C(=O)O)nc(-c3cccc(C#CCC4CCCC4)c3)c2[C@@H]1CCO (stereo not given in full) | -0.1 | /
C[C@@H]1CN([C@@H](C)CO)S(=O)(=O)c2ccc(-c3ccncc3)cc2O[C@H]1CN(C)C(=O)CN(C)C | -0.4 | 0.0
CC(=O)Nc1ccc2c(c1)CC(=O)N(C)C[C@H](C)[C@H](CN(C)C(=O)OC(C)(C)C)O2 | 0.3 | /
C[C@@H]1CN([C@@H](C)CO)C(=O)Cc2cc(NC(=O)Nc3ccc(F)cc3)ccc2O[C@H]1CN(C)Cc1ccc(C(=O)O)cc1 | -0.1 | 54.6*
CNC[C@@H]1OCCCC[C@H](C)Oc2ccc(NS(=O)(=O)c3ccc(OC)cc3)cc2C(=O)N([C@H](C)CO)C[C@H]1C | 0.2 | -0.1
CCN1/C(=C/c2ccc3cc(C)cc(C)c3[n+]2CC)Sc2cc(C)ccc21 | 109.6* | /
C[C@H](CO)N1C[C@H](C)[C@H](CN(C)Cc2ccc(Cl)c(Cl)c2)Oc2c(NC(=O)NC3CCCCC3)cccc2C1=O | -0.1 | /
c1ccc(Nc2nnc(-c3cccnc3)s2)cc1 | 0.2 | 47.8*
C/C(=N\NC(=O)c1cc(C(C)C)[nH]n1)c1ccncc1 | 0.0 | 2.3
C[C@@H]1CN([C@@H](C)CO)C(=O)c2cccc(NC(=O)CCCCCC(=O)Nc3ccccc3N)c2O[C@H]1CN(C)S(=O)(=O)c1cn(C)cn1 | -0.7 | 105.3*
C[C@@H]1CN([C@@H](C)CO)S(=O)(=O)c2ccc(-c3ccncc3)cc2O[C@@H]1CN(C)Cc1ccc(Oc2ccccc2)cc1 | -0.8 | 0.2
O=C(Nc1ccccc1N1CCCCC1)C1=COCCO1 | 0.0 | 34.5*
CC(C)NC(=O)Nc1ccc2c(c1)C(=O)N([C@@H](C)CO)C[C@@H](C)[C@H](CN(C)Cc1ccc(C(F)(F)F)cc1)O2 | 0.1 | 38.3*
C[C@H](CO)N1C[C@H](C)[C@H](CN(C)C(=O)Nc2ccc(C(F)(F)F)cc2)Oc2ccc(NC(=O)Cn3cnnn3)cc2CC1=O | -0.3 | 41.5*
C[C@@H]1CN([C@H](C)CO)C(=O)c2cc(NS(=O)(=O)c3cn(C)cn3)ccc2O[C@@H](C)CCCCO[C@H]1CN(C)C(=O)Nc1ccc2c(c1)OCO2 | -1.0 | -0.2
CO[C@@H]1CN(C)C(=O)c2cc(NC(=O)C3CC3)ccc2OC[C@@H](C)N(C(=O)C2CCCCC2)C[C@H]1C | 0.5 | -0.1
C[C@@H]1CN([C@H](C)CO)C(=O)c2cc(NS(=O)(=O)c3cn(C)cn3)ccc2O[C@H]1CN(C)C(=O)Nc1ccc(F)cc1 | 0.0 | -3.3
O=C(Nc1ccc(Cl)c(Cl)c1)N[C@@H]1CC[C@@H](CCNC(=O)c2ccc(F)cc2)O[C@@H]1CO | 0.0 | 0.1
CNC[C@H]1Oc2c(NC(C)=O)cccc2C(=O)N(C)C[C@@H]1C | 0.1 | /
O=C1NC(Cc2ccc(Cl)cc2)COCc2cnnn2CCC1c1ccccc1 (stereo not given) | 0.0 | 0.1
CO[C@@H]1CN(C)C(=O)c2ccc(NC(C)=O)cc2OC[C@H](C)N(Cc2ccncc2)C[C@H]1C | 0.0 | 0.0
SMILES | XiGFP reactiv | E-selectin induc
COC(=O)c1ccc(CNC(=O)c2ccc(OC)c(S(=O)(=O)NC3CCCC3)c2)cc1 | -0.1 | 98.6*
COc1ccc(S(=O)(=O)N(C)C[C@@H]2Oc3ccc(NC(=O)c4ccncc4)cc3C(=O)N([C@@H](C)CO)C[C@H]2C)cc1 | -0.1 | -15.2
C[C@H](CO)N1C[C@H](C)[C@@H](CN(C)Cc2ccc(Cl)c(Cl)c2)OCc2ccccc2-c2c(n(C)c3ccccc23)C1=O | -0.3 | /
CC(C)NC(=O)N(C)C[C@@H]1Oc2ccc(N)cc2CC(=O)N(C)C[C@H]1C | -0.1 | /
C[C@H](CO)N1C[C@H](C)[C@@H](CN(C)Cc2ccc(Cl)c(Cl)c2)Oc2c(NC(=O)CCCCCC(=O)Nc3ccccc3N)cccc2C1=O | -1.1 | 323.6*
C[C@H](CO)N1C[C@H](C)[C@@H](CN(C)CC2CCCCC2)Oc2c(NC(=O)Cc3cn(C)c4ccccc34)cccc2C1=O | 0.2 | /
CO[C@H]1CN(C)C(=O)c2ccc(NC(=O)NC(C)C)cc2OC[C@H](C)N(C(=O)NC(C)C)C[C@@H]1C | -0.1 | /
O=C(CSc1nc2ncc(Br)cc2[nH]1)Nc1ccccc1-c1ccccc1 | 0.0 | /
C[C@@H]1CN([C@H](C)CO)C(=O)c2cccc(NC(=O)c3ccncc3)c2O[C@@H]1CN(C)Cc1ccc(C(=O)Nc2ccccc2N)cc1 | 3.5 | 57.8*
O=C(CCCn1c(=O)c2ccccc2n(CC(=O)N2CCN(c3ccccc3)CC2)c1=O)NCc1ccco1 | / | 42.9*
CCOc1ccc2ncc(S(=O)(=O)c3ccc(C)cc3)c(N3CCC4(CC3)OCCO4)c2c1 | 0.7 | 140.0*
COc1ccc(S(=O)(=O)N(C)C[C@@H]2Oc3ccc(NC(=O)CCCN(C)C)cc3C(=O)N([C@H](C)CO)C[C@@H]2C)cc1 | 0.1 | 24.4
CC(C)NC(=O)Nc1ccc2c(c1)CC(=O)N([C@H](C)CO)C[C@H](C)[C@@H](CN(C)Cc1ccc(C(=O)O)cc1)O2 | -0.1 | 38.7*
CN(C)CC(=O)N1[C@@H](CO)[C@@H](c2ccccc2)C12CN(C(=O)c1ccccc1)C2 | 0.0 | 0.0
C[C@@H]1CN([C@@H](C)CO)C(=O)c2cc(C#CCN(C)C)cnc2O[C@H]1CN(C)C(=O)c1cccnc1 | -0.6 | -0.1
C[C@@H]1CN([C@H](C)CO)C(=O)Cc2cc(NS(=O)(=O)c3ccccc3)ccc2O[C@H]1CN(C)Cc1ccc(C(F)(F)F)cc1 | 0.1 | 1.9
COc1ccccc1-c1ccc2c(c1)O[C@H](CN(C)C(=O)c1ccccc1)[C@@H](C)CN([C@H](C)CO)S2(=O)=O | -0.2 | -0.4
O=C(CN(C(=O)c1csnn1)c1ccc2c(c1)OCCO2)NCc1ccc(F)cc1 | 0.5 | 39.0*
C[C@H]1CN([C@@H](C)CO)C(=O)Cc2cc(NS(C)(=O)=O)ccc2O[C@@H]1CN(C)Cc1ccncc1 | 0.0 | 449.3*
Cc1cccc(-c2ccc([C@@H]3[C@H](CO)N4C(=O)CN(C(=O)c5cnccn5)C[C@@H]34)cc2)c1 | 0.1 | /
CCOC(=O)c1nn(-c2ccccc2)cc1O | 0.3 | 1.2
COc1ccc2c3c(n(C)c2c1)[C@@H](CO)N(Cc1ccccc1Cl)CC31CCN(C(C)=O)CC1 | 0.0 | -0.5
CC(C)NC(=O)N1CCCCN2[C@H](CO)[C@@H](c3ccc(C#Cc4ccccc4F)cc3)[C@H]2C1 | 0.0 | -0.6
C[C@@H]1CN([C@@H](C)CO)C(=O)Cc2cc(NC(=O)c3ccncc3)ccc2O[C@@H]1CN(C)C(=O)Nc1ccc(C(F)(F)F)cc1 | -0.2 | 73.8*
COc1ccc2c3c(n(C)c2c1)[C@H](CO)N(C(=O)CN(C)C)CC31CN(Cc2cccnc2)C1 | 0.3 | 0.1
CC(C)NC(=O)Nc1ccc2c(c1)C(=O)N(C)C[C@@H](C)[C@@H](CN(C)C)O2 | 0.0 | /
